≈ marks a conversion by molar mass, not a printed value.
Columns and labels:
Settings in all cases: R6, 48 h
Streptococcus pneumoniae [1] = assay: Antimicrobial activity against streptomycin- resistant Streptococcus pneumoniae R6 harboring PBP2x2349 mutant gene and Janus disruption at PBP1a after 48 hrs by agar dilution method; assay type: functional
Summary of the method: (§1)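 Agar dilution on blood agar plates (D-agar with 3% defibrinated sheep blood), natural atmosphere, inoculated with cells from exponentially growing cultures in C-medium with 0.2% yeast extract grown at 37°C without aeration; narrow range of antibiotic concentrations to detect subtle susceptibility differences; MIC read after 48 h at 37°C.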

Streptococcus pneumoniae [2] = assay: Antimicrobial activity against Streptococcus pneumoniae R6 harboring PBP2x T338P mutant gene after 48 hrs by agar dilution method; assay type: functional; summary of the method: as §1
Streptococcus pneumoniae [3] = assay: Antimicrobial activity against Streptococcus pneumoniae R6 harboring PBP2x T338A mutant gene, disruption at PBP1a and aad9 disruption in CiaR gene after 48 hrs by agar dilution method; assay type: functional; summary of the method: as §1
Streptococcus pneumoniae [4] = assay: Antimicrobial activity against streptomycin-resistant Streptococcus pneumoniae R6 harboring PBP2x T338G mutant gene and Janus disruption at PBP1a after 48 hrs by agar dilution method; assay type: functional; summary of the method: as §1
Streptococcus pneumoniae [5] = assay: Antimicrobial activity against Streptococcus pneumoniae R6 harboring PBP2x2349 mutant gene after 48 hrs by agar dilution method; assay type: functional; summary of the method: as §1
Streptococcus pneumoniae [6] = assay: Antimicrobial activity against Streptococcus pneumoniae R6 harboring PBP2x T338G mutant gene, disruption at PBP1a and aad9 disruption in CiaR gene after 48 hrs by agar dilution method; assay type: functional; summary of the method: as §1
Streptococcus pneumoniae [7] = assay: Antimicrobial activity against Streptococcus pneumoniae R6 harboring PBP2x T338G mutant gene after 48 hrs by agar dilution method; assay type: functional; summary of the method: as §1
Streptococcus pneumoniae [8] = assay: Antimicrobial activity against Streptococcus pneumoniae R6 harboring PBP2x T338P mutant gene, disruption at PBP1a and aad9 disruption in CiaR gene after 48 hrs by agar dilution method; assay type: functional; summary of the method: as §1
Streptococcus pneumoniae [9] = assay: Antimicrobial activity against Streptococcus pneumoniae R6 harboring PBP2x T338A mutant gene after 48 hrs by agar dilution method; assay type: functional; summary of the method: as §1
Streptococcus pneumoniae [10] = assay: Antimicrobial activity against Streptococcus pneumoniae R6 harboring PBP2x2349 and PBP1a2349 mutant gene after 48 hrs by agar dilution method; assay type: functional; summary of the method: as §1
Streptococcus pneumoniae [11] = assay: Antimicrobial activity against streptomycin-resistant Streptococcus pneumoniae R6 harboring PBP2x T338G and PBP1a2349 mutant gene after 48 hrs by agar dilution method; assay type: functional; summary of the method: as §1
Streptococcus pneumoniae [12] = assay: Antimicrobial activity against Streptococcus pneumoniae R6 after 48 hrs by agar dilution method; assay type: functional; summary of the method: as §1
Streptococcus pneumoniae [13] = assay: Antimicrobial activity against Streptococcus pneumoniae R6 harboring wild type PBP2x, disruption in PBP1a and aad9 disruption in CiaR gene after 48 hrs by agar dilution method; assay type: functional; summary of the method: as §1
Streptococcus pneumoniae [14] = assay: Antimicrobial activity against Streptococcus pneumoniae R6 harboring PBP2x T338G mutant gene, disruption at PBP1a and aad9 disruption in CiaR gene after 48 hrs by agar dilution method

CO/N=C(\C(=O)N[C@@H]1C(=O)N2C(C(=O)O)=C(COC(C)=O)CS[C@H]12)c1csc(N)n1 [CEFOTAXIME]
MIC (Streptococcus pneumoniae [1]): 0.2 µg/mL (≈ 0.439 µM) | MIC (Streptococcus pneumoniae [2]): 0.04 µg/mL (≈ 0.0878 µM) | MIC (Streptococcus pneumoniae [3]): 0.045 µg/mL (≈ 0.0988 µM) | MIC (Streptococcus pneumoniae [4]): 0.03 µg/mL (≈ 0.0659 µM) | MIC (Streptococcus pneumoniae [5]): 0.3 µg/mL (≈ 0.659 µM) | MIC (Streptococcus pneumoniae [6]): 0.055 µg/mL (≈ 0.121 µM) | MIC (Streptococcus pneumoniae [7]): 0.045 µg/mL (≈ 0.0988 µM) | MIC (Streptococcus pneumoniae [8]): 0.045 µg/mL (≈ 0.0988 µM) | MIC (Streptococcus pneumoniae [9]): 0.035 µg/mL (≈ 0.0768 µM) | MIC (Streptococcus pneumoniae [10]): 1 µg/mL (≈ 2.2 µM) | MIC (Streptococcus pneumoniae [11]): 0.03 µg/mL (≈ 0.0659 µM) | MIC (Streptococcus pneumoniae [12]): 0.02 µg/mL (≈ 0.0439 µM) | MIC (Streptococcus pneumoniae [13]): 0.025 µg/mL (≈ 0.0549 µM)

Cc1onc(-c2ccccc2)c1C(=O)N[C@@H]1C(=O)N2[C@@H]1SC(C)(C)[C@@H]2C(=O)O [OXACILLIN]
MIC (Streptococcus pneumoniae [1]): 0.95 µg/mL (≈ 2.37 µM) | MIC (Streptococcus pneumoniae [2]): 0.23 µg/mL (≈ 0.573 µM) | MIC (Streptococcus pneumoniae [3]): 0.2 µg/mL (≈ 0.498 µM) | MIC (Streptococcus pneumoniae [4]): 0.21 µg/mL (≈ 0.523 µM) | MIC (Streptococcus pneumoniae [5]): 1 µg/mL (≈ 2.49 µM) | MIC (Streptococcus pneumoniae [6]): 0.25 µg/mL (≈ 0.623 µM) | MIC (Streptococcus pneumoniae [7]): 0.25 µg/mL (≈ 0.623 µM) | MIC (Streptococcus pneumoniae [8]): 0.24 µg/mL (≈ 0.598 µM) | MIC (Streptococcus pneumoniae [9]): 0.18 µg/mL (≈ 0.448 µM) | MIC (Streptococcus pneumoniae [10]): 0.85 µg/mL (≈ 2.12 µM) | MIC (Streptococcus pneumoniae [11]): 0.16 µg/mL (≈ 0.399 µM) | MIC (Streptococcus pneumoniae [12]): 0.08 µg/mL (≈ 0.199 µM) | MIC (Streptococcus pneumoniae [13]): 0.08 µg/mL (≈ 0.199 µM)

CC1(C)S[C@@H]2[C@H](NC(=O)Cc3ccccc3)C(=O)N2[C@H]1C(=O)O [PENICILLIN G]
MIC (Streptococcus pneumoniae [1]): 0.04 µg/mL (≈ 0.12 µM) | MIC (Streptococcus pneumoniae [2]): 0.03 µg/mL (≈ 0.0897 µM) | MIC (Streptococcus pneumoniae [3]): 0.04 µg/mL (≈ 0.12 µM) | MIC (Streptococcus pneumoniae [4]): 0.02 µg/mL (≈ 0.0598 µM) | MIC (Streptococcus pneumoniae [14]): 0.025 µg/mL (≈ 0.0748 µM) | MIC (Streptococcus pneumoniae [5]): 0.04 µg/mL (≈ 0.12 µM) | MIC (Streptococcus pneumoniae [6]): 0.025 µg/mL (≈ 0.0748 µM) | MIC (Streptococcus pneumoniae [7]): 0.03 µg/mL (≈ 0.0897 µM) | MIC (Streptococcus pneumoniae [9]): 0.03 µg/mL (≈ 0.0897 µM) | MIC (Streptococcus pneumoniae [10]): 0.035 µg/mL (≈ 0.105 µM) | MIC (Streptococcus pneumoniae [11]): 0.02 µg/mL (≈ 0.0598 µM) | MIC (Streptococcus pneumoniae [12]): 0.02 µg/mL (≈ 0.0598 µM) | MIC (Streptococcus pneumoniae [13]): 0.02 µg/mL (≈ 0.0598 µM)

CCN1CCN(C(=O)N[C@@H](C(=O)N[C@@H]2C(=O)N3[C@@H]2SC(C)(C)[C@@H]3C(=O)O)c2ccccc2)C(=O)C1=O [PIPERACILLIN]
MIC (Streptococcus pneumoniae [1]): 0.12 µg/mL (≈ 0.232 µM) | MIC (Streptococcus pneumoniae [2]): 0.06 µg/mL (≈ 0.116 µM) | MIC (Streptococcus pneumoniae [3]): 0.11 µg/mL (≈ 0.213 µM) | MIC (Streptococcus pneumoniae [4]): 0.09 µg/mL (≈ 0.174 µM) | MIC (Streptococcus pneumoniae [5]): 0.12 µg/mL (≈ 0.232 µM) | MIC (Streptococcus pneumoniae [6]): 0.08 µg/mL (≈ 0.155 µM) | MIC (Streptococcus pneumoniae [7]): 0.1 µg/mL (≈ 0.193 µM) | MIC (Streptococcus pneumoniae [8]): 0.06 µg/mL (≈ 0.116 µM) | MIC (Streptococcus pneumoniae [9]): 0.09 µg/mL (≈ 0.174 µM) | MIC (Streptococcus pneumoniae [10]): 0.11 µg/mL (≈ 0.213 µM) | MIC (Streptococcus pneumoniae [11]): 0.06 µg/mL (≈ 0.116 µM) | MIC (Streptococcus pneumoniae [12]): 0.04 µg/mL (≈ 0.0773 µM) | MIC (Streptococcus pneumoniae [13]): 0.06 µg/mL (≈ 0.116 µM)

— ChEMBL document CHEMBL1629641, “An important site in PBP2x of penicillin-resistant clinical isolates of Streptococcus pneumoniae: mutational analysis of Thr338” (2009)
